Assay outcomes deposited in PubChem BioAssay by Sanford-Burnham Center for Chemical Genomics.
This is a sample that favours compounds with a hit; in the whole collection about 1.8% have one here.
C8 TRAIL sens – viability loss with TRAIL in NB7+C8 cells, primary screen, TRAIL sensitizer project, cell-based, ATPlite luminescence. actives 1% (n = 360,000). AID 624354, 2012. inhibition (viability loss, TRAIL sensitization), % at 10 µM;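 active = compounds causing at least 50% loss of cell viability in the single-dose screen, relative to plate controls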
FLuc act counter – FLuc activators, initial screening, artefact control for FLuc-dependent activation tests, biochemical, ATPlite luminescence. Luciferin 4-monooxygenase (Photinus pyralis), P08659. ATPlite luciferase biochemical, 10 min; 0 = ATP-free wells, 1 = DMSO control. activation factor at 10 µM. 200,000 tested, under 10 active;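 active = luciferase activation factor, scaled between plate controls, of at least 2 with compound at 10 µM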
Target sequence (P08659 whole entry, looked up): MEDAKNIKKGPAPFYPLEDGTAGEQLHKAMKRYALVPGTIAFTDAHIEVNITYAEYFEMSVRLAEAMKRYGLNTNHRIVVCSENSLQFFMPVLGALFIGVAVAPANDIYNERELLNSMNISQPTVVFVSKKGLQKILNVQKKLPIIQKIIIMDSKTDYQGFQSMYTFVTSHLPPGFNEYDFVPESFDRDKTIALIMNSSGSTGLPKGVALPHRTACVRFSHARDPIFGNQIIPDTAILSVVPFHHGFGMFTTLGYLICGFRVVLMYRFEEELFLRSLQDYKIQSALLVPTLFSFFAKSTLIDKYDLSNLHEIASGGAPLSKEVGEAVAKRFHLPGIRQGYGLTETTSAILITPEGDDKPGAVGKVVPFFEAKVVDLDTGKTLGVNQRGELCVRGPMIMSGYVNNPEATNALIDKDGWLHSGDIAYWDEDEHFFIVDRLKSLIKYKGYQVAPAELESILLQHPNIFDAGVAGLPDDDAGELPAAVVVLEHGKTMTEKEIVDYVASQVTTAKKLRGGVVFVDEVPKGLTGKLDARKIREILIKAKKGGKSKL
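Material: Luciferase/luciferin reagent mix | Doses: Test compounds dosed from 2 mM stocks in 100% DMSO | Timing: 10 min incubation after luciferase reagent addition, room temperature | Measured by: Luminescence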
PPC-1+TRAIL kill – compounds killing PPC-1 cancer cells with TRAIL present, primary screen, TRAIL potentiator project, ATPLite luminescence, uHTS. PPC-1 cells + TRAIL, ATPLite viability luminescence. cell killing (% activity), % at 4 µM or 5 µM. actives 0.41% (n = 220,000);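 active = cell killing above 50% in the first pass at 4 µM, then a duplicate retest at 5 µM averaging 50% or more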;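 also: plate controls were cells with TRAIL plus DMSO for no effect and medium-only wells lacking cells for full effect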
MIN6 prolif – inducers of MIN6 beta-cell proliferation, primary screen, ATP luminescence, uHTS | MIN6 cells proliferation, ATPlite luminescence, 48 h; cells starved in 0.2% serum; 100% = growth in 10% serum | proliferation, % at 10 µM | actives 0.29% (n = 330,000);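 active = compounds whose signal lies at least 3.5 SD above the mean of all wells on their plate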;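 also: 0% = DMSO-treated cells in low-serum medium and 100% = 10% serum control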
hiPSC survival – enhancers of single-cell hiPSC survival, primary screen, ATPlite luminescence | 100% = ROCK inhibitor wells, 0% = DMSO | survival enhancement, % at 20 µM | actives 0.044% (n = 360,000) | AID 602274, 2012; in the data active = survival enhancement above about 18%;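 also: cells exposed to compounds for 16 hours before the ATP read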
FLuc inh counter – firefly luciferase enzyme inhibitors, primary screen, artefact control for luciferase-based inhibitor screens, biochemical, luminescence, ATPLite. actives 1.5% (n = 200,000). Luciferin 4-monooxygenase (Photinus pyralis), P08659. 10 min. inhibition, % at 10 µM;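 active = inhibition above about 50% when tested at 10 µM, limit read from the data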
PPC-1 tox – cytotoxicity in PPC-1 cells, confirmation, cytotoxicity control for TRAIL apoptosis potentiator project, cell-based, ATP content luminescence. shares compounds with PPC-1+TRAIL kill. cytotoxicity, % at 5 µM. PPC-1 viability, ATPlite luminescence, overnight. actives 50% (n = 1,200);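 active = reconfirmed compounds whose average cytotoxicity reaches 50% or more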;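 also: 0% = DMSO-treated cells and 100% = wells holding medium but no cells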
An asterisk follows results filed as active; nt = not tested or not shown.

SMILES	C8 TRAIL sens	FLuc act counter	PPC-1+TRAIL kill	MIN6 prolif	hiPSC survival	FLuc inh counter	PPC-1 tox
COc1ccc(C(=O)Nn2c(SCC(=O)NCc3ccco3)nc3ccccc3c2=O)cc1	33	0.5	34	-3	-2	54*	35
COc1ccc(OC)c(C(=O)CN2C(=O)C(=O)N(C3CCCC3)C2=O)c1	-17	nt	nt	-1	4	nt	nt
O=C(c1ccc(NC(=O)C2(c3ccccc3)CCCC2)cc1)N1CCOCC1	-6	nt	2	0	0	nt	nt
Cc1ccc(N/C(N)=N/c2nc3c(c(=O)[nH]2)CCCC3)c(C)c1	18	1.1	31	2	2	-6	nt
C[C@@H]1CN([C@H](C)CO)C(=O)CCCn2nncc2CO[C@H]1CN(C)Cc1ccc2c(c1)OCCO2	-13	nt	nt	nt	2	nt	nt
Cc1cccc2c(C(=O)O)cc(-c3cccnc3)nc12	2	1	-14	-2	-1	0	-3
Cc1ccc2nc(NC(=O)CN3C(=O)C4CC=CCC4C3=O)sc2c1 (centres undefined)	3	0.8	9	-2	-1	22	21
Cc1ccc(C(=O)COC(=O)CCC(=O)Nc2ccccc2Cl)cc1[N+](=O)[O-]	-5	1	-12	-3	-2	-4	nt
Cc1ccc(C(=O)/C=C/Nc2cccc(O)c2)cc1	83*	0	88*	-3	-3	96*	88*
Cc1ccc(-c2ccc(NC(=O)C3C4C=CC(C4)C3C(=O)O)cc2)o1 (centres undefined)	3	1	8	-3	-2	3	17
Clc1cccc(N/N=C/c2ccc(N3CCOCC3)s2)c1	-19	0.7	-2	-6	-1	26	nt
CCOC(=O)N1CCN(C(=O)c2ccc3c(c2)N(Cc2cccc(Cl)c2)C(=O)c2ccccc2S3=O)CC1 (centres undefined)	1	nt	nt	0	0	nt	nt
c1ccc(-n2ncc3c(N4CCCCC4)ncnc32)cc1	86*	0.1	80*	-5	-3	89*	79*
O=C1C(c2cc(=O)c3ccccc3[nH]2)=C(O)c2ccccc21	70*	0.1	56*	-5	-1	89*	53*
CC(/C=N/NC(=O)c1ccco1)=C\c1ccccc1	69*	0.1	63*	-5	-2	90*	63*
C/C(=N\Nc1nc2ccccc2[nH]1)c1ccc(N2CCOCC2)cc1	73*	0.1	71*	-7	-1	94*	71*
O=C(NC1CCCC1)C(c1ccncc1)N(C(=O)c1csnn1)c1cccc(Cl)c1 (centres undefined)	2	nt	nt	2	0	nt	nt
c1ccc(COc2ccc(OCCn3cncn3)cc2)cc1	-1	0.8	9	-3	0	17	11
CCn1nnc(NC(=O)c2ccc(C(C)(C)C)cc2)n1	78*	0.2	57*	-5	-5	82*	42
CC(=O)OCc1nc2ccccc2s1	-7	0.9	-5	-1	1	14	nt
Nc1ccc(C=C2C=Cc3ccccc32)cc1	9	nt	nt	nt	1	nt	nt
CC(=O)Nc1ccc(NS(=O)(=O)c2cc(-c3n[nH]c(=O)c4ccccc34)ccc2C)cc1	2	nt	18	-1	0	nt	nt
Cc1cccc(CNc2ncnc3[nH]ncc23)c1	-8	nt	nt	nt	0	nt	nt
O=C(Nc1ccc(N2CCN(C(=O)c3ccccc3)CC2)c(Cl)c1)c1ccco1	19	1.1	28	-4	0	-5	nt
CCCCCCCCCn1c2c(c(=N)c3c1CCC3)CCC2	77*	1.1	42	-6	-1	-7	44
SMILES	C8 TRAIL sens	FLuc act counter	PPC-1+TRAIL kill	MIN6 prolif	hiPSC survival	FLuc inh counter	PPC-1 tox
Cc1cc(C(=O)COC(=O)c2ccccc2NCCO)c(C)n1CC1CCCO1 (centres undefined)	42	nt	nt	-4	0	nt	nt
O=C(CCCc1ccccc1)c1ccc2c(c1)OCCO2	87*	0	80*	-4	-6	95*	84*
CCCN(CC(=O)Nc1ccccc1C)CC(=O)Nc1ccc(Br)cc1F	5	nt	nt	-4	0	nt	nt
COc1cc(C(=O)Nc2ccccn2)cc(OC)c1OC	-1	1.1	36	2	-3	-8	nt
O=[N+]([O-])c1cccc(CSC2=NCCN2S(=O)(=O)c2ccccc2)c1	3	nt	nt	-5	0	nt	nt
COc1ccc(-c2cc(C#N)nc(Cl)n2)cc1	21	nt	22	-4	3	nt	19
CCc1ccc([C@@H]2C[C@H]3[C@@H](CN2S(=O)(=O)c2ccc(C)cc2)C(=O)C[C@@H](c2ccccc2F)N3S(=O)(=O)c2ccc(C)cc2)cc1	1	nt	nt	nt	-1	nt	nt
Cc1ccc(C#N)c(SCC(=O)Nc2nccs2)n1	47	0.9	54*	-5	-4	12	59*
Cc1cccc(CSc2nc3c(cc2C#N)CCC3)c1	14	1.1	14	-1	-1	-5	nt
O=C(Nc1nc2ccccc2[nH]1)c1cc2ccccc2o1	66*	0.3	68*	-6	0	75*	69*
O=c1[nH]cnc2scc(-c3ccc(-c4ccccc4)cc3)c12	42	0.4	58*	nt	-2	60*	60*
COc1ccccc1N1CCN(c2nc(-c3ccccc3)cc(C(F)(F)F)n2)CC1	-3	1.1	11	-6	-1	-8	nt
COc1ccc(C(=O)Nc2ccc(Cc3ccncc3)cc2)cc1Br	4	1	4	-2	-1	1	20
Cc1cc(N2CCOCC2)n2ncc(-c3ccccc3)c2n1	69*	0.2	48	-4	-3	84*	48
CNC[C@@H]1OCc2cnnn2CCCC(=O)N([C@H](C)CO)C[C@H]1C	-10	nt	nt	nt	3	nt	nt
CCc1nc2c(OCc3ccc(F)c(F)c3)cccn2c1N(C)C(=O)c1ccc(OC)cc1	10	nt	nt	nt	0	nt	nt
CC1CCCN(c2ncnc3c2cnn3-c2ccc(Cl)cc2)C1 (centres undefined)	87*	nt	79*	-6	-3	nt	79*
Nc1ccc(/C=C/c2ccc3ncccc3c2)cc1	47	nt	69*	-6	0	nt	70*
Cc1cc(C(=O)COC(=O)c2cc(O)c3ccccc3c2O)c(C)n1CC1CCCO1 (centres undefined)	0	1	9	nt	0	-3	nt
CCOc1ccc(NC(=O)CSc2nnc(-c3ccncc3)n2CC2CCCO2)cc1 (centres undefined)	10	1	3	-2	0	0	nt
N/C(=N\OC(=O)c1ccc2ccccc2c1)c1ccccn1	71*	0.1	53*	-6	-5	90*	59*
